Test results reported in ChEMBL document CHEMBL3612019, “Revisiting 1,3,4-Oxadiazol-2-ones: Utilization in the Development of ABHD6 Inhibitors” (Bioorg Med Chem, 2015).
The source made the active and inactive calls. The rule behind the calls is not given here.

Assays:
Monoglyceride lipase = molecular target: T1, Monoglyceride lipase (Homo sapiens, UniProt Q99685); assay: Inhibition of human MAGL expressed in HEK293 cells pre-incubated for 10 mins before 2-AG substrate addition by HPLC method; assay type: cell-based; conditions: read-out: IC50
T1 sequence (Q99685 whole entry): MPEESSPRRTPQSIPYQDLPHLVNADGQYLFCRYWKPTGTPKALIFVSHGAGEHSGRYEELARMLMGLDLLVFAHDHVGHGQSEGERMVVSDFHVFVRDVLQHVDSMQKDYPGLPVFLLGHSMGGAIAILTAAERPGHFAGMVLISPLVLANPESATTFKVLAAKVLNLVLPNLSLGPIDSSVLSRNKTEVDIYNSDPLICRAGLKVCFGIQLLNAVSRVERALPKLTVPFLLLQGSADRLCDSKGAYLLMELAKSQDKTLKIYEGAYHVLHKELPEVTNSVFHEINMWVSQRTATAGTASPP
Procedure, shortened: (§1)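 Lysates of hMAGL-overexpressing HEK293 cells in 50 mM Tris–HCl pH 7.4 with 1 mM EDTA. After a 10 min preincubation with inhibitor or DMSO, 2-AG was added (final 50 µM) and incubated 10 min at 37 °C. The reaction was stopped and samples centrifuged. Arachidonic acid formation and 2-AG depletion were measured by HPLC. Replicates as for the FAAH assay.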

[1] = molecular target: T2, Monoacylglycerol lipase ABHD6 (Homo sapiens, UniProt Q9BV23); assay: Inhibition of human ABHD6 expressed in HEK293 cells at 1 uM pre-incubated for 10 mins before 2-AG substrate addition followed by rapid 40 fold compound dilution measured after 10 mins by HPLC method; assay type: cell-based
T2 sequence (Q9BV23 whole entry): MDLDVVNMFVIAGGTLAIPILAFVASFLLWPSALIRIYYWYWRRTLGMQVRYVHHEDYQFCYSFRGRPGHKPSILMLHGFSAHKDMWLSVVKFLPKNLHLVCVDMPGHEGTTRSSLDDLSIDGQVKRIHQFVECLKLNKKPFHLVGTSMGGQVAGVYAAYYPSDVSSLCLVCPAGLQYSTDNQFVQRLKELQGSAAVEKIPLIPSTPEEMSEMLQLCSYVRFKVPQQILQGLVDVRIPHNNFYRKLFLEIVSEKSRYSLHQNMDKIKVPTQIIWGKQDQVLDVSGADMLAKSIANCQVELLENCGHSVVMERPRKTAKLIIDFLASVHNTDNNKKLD

[2] = molecular target: T3, Monoglyceride lipase (Mus musculus) (UniProt O35678); assay: Inhibition of MAGL in mouse whole brain membranes at 32.5 uM incubated for 1 hr by TAMRA-FP probe based competitive activity-based protein profiling assay; assay type: cell membranes; conditions: Membrane
T3 sequence (whole entry): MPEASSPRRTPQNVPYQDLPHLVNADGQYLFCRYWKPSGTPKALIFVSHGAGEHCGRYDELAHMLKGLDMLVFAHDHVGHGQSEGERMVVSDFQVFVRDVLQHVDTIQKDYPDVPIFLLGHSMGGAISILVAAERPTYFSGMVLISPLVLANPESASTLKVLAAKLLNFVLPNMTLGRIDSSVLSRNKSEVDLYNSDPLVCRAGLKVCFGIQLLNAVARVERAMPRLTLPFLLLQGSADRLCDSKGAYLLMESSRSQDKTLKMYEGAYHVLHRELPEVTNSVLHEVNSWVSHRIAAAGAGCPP
Procedure, shortened: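 Competitive ABPP on mouse brain membranes (100 µg) treated 1 h with DMSO or inhibitor. TAMRA-FP labelling then ran 1 h at RT (final probe 2 µM). Reaction was quenched with gel loading buffer and proteins resolved by 10% SDS–PAGE for fluorescent band read-out. WWL70 located the ABHD6 band. Gels are representative of two experiments.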

[3] = molecular target: T4, Fatty-acid amide hydrolase 1 (Homo sapiens) (UniProt O00519); assay: Inhibition of human FAAH expressed in COS7 cell membranes at 20 uM pre-incubated for 10 mins before [3H]-AEA substrate addition by liquid scintillation counting; conditions: COS-7
T4 sequence (whole entry): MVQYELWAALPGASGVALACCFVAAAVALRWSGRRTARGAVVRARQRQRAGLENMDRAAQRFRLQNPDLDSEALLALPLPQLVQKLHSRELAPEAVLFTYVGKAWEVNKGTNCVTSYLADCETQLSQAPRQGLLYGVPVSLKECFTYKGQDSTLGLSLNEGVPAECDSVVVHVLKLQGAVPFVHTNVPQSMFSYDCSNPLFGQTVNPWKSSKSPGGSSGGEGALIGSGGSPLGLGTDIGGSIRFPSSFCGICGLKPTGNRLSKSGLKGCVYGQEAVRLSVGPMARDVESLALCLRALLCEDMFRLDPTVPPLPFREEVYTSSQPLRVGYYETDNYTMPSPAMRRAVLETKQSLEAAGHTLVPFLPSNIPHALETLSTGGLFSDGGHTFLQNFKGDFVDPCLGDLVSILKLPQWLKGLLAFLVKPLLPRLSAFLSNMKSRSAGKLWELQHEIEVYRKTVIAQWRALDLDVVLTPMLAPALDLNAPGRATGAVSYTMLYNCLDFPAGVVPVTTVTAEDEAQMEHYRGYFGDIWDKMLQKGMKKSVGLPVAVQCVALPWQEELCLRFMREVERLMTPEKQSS

[4] = molecular target: T5, Monoglyceride lipase (Homo sapiens) (UniProt Q99685); assay: Inhibition of human MAGL expressed in HEK293 cells at 20 uM pre-incubated for 10 mins before 2-AG substrate addition by HPLC method; assay type: cell-based; procedure, shortened: as §1
T5 sequence (whole entry): T1 sequence (Q99685 whole entry)

[5] = molecular target: Cannabinoid receptor 1 (Rattus norvegicus) (UniProt P20272); assay: Antagonist activity at CB1R in rat cerebellar membranes assessed as inhibition of HU210-induced response at 10 uM by [35S]GTPgammaS binding assay; assay type: functional, cell membranes; conditions: Cerebellum, Membrane
Procedure, shortened: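 Rat cerebellar membranes, [35S]GTPγS binding. Agonist activity is read as % of basal binding. Antagonist activity is read as % of the HU210-evoked response. Compound tested at 10 µM. Values are mean (range), n = 2.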

[6] = molecular target: Cannabinoid receptor 2 (Homo sapiens) (UniProt P34972); assay: Agonist activity at human CB2R expressed in CHO cell membranes at 10 uM by [35S]GTPgammaS binding assay; assay type: functional
[7] = molecular target: T5, Monoglyceride lipase (Homo sapiens); assay: Inhibition of human MAGL expressed in HEK293 cells at 10 uM pre-incubated for 10 mins before 2-AG substrate addition by HPLC method; assay type: cell-based; procedure, shortened: as §1

Cannabinoid receptor 2 (Homo sapiens), sequence (P34972 whole entry): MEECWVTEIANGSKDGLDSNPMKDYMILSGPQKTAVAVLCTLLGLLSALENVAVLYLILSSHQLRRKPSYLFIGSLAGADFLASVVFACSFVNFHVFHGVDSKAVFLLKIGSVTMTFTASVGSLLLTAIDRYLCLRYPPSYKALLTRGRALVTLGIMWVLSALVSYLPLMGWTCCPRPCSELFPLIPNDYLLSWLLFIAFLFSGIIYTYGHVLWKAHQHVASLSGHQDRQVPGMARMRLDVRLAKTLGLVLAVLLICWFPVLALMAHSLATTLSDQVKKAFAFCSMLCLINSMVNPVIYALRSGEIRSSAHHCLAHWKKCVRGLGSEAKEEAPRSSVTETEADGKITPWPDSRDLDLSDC
Cannabinoid receptor 1 (Rattus norvegicus), sequence (P20272 whole entry): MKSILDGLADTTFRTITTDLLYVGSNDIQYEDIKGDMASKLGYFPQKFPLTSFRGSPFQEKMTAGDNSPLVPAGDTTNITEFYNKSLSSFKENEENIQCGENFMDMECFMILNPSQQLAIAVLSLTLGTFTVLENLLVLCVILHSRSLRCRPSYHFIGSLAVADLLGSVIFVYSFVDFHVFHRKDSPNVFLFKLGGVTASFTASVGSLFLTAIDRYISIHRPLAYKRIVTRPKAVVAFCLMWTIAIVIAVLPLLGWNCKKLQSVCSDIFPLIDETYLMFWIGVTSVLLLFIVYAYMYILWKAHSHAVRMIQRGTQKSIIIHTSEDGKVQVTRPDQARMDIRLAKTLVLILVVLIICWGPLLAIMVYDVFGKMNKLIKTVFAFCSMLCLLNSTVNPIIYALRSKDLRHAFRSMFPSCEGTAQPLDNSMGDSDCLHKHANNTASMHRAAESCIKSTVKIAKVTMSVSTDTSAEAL

| IC50 (Monoglyceride lipase) [µM] | IC50 [1] [µM] | inhibition [2] | inhibition [3] [%] | inhibition [4] [%] | % of HU210 response [5] [%] | Activity [6] [%] | inhibition [7] [%] | Structure (SMILES) |
| --- | --- | --- | --- | --- | --- | --- | --- | --- |
| 7.94 |  |  |  |  |  |  |  | Nc1cccc(Cn2nc(Oc3ccccc3)oc2=O)c1 |
|  | 4.07 | Active | 41 | 33 | 104 | 107 | 21 | COc1nn(Cc2cccc(N)c2)c(=O)o1 |
